The text below walks through data of ChEMBL document CHEMBL4311977, “Design and synthesis of parthenolide and 5-fluorouracil conjugates as potential anticancer agents against drug resistant hepatocellular carcinoma” (Eur J Med Chem, 2019).

Series [1] in a line: Oral bioavailability in mouse at 100 mg/kg. To be noted: in vivo. Format: ADME, organism-based.
A short description of series [2]: Oral bioavailability in canine at 100 mg/kg. Format: ADME, organism-based, Canis lupus familiaris. The conditions noted are these: dog, in vivo.
The test system of series [3] is Bel-7402. Put plainly: Antiproliferative activity against human Bel7402 incubated for 72 hrs by MTT assay. The class given is functional, cell-based. The conditions noted are these: Bel-7402, 72 h. The gist of the method:
(§1)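 Bel-7402 and its 5-FU-resistant subline were kept in RPMI-1640 with 10% FBS and 1% penicillin/streptomycin at 37 °C under 5% CO2. Cells were seeded at 5000 per well and left for 12 h, then exposed to a concentration series for 72 h. MTT stock (5 mg/mL) was added for 4 h and the product dissolved in DMSO. OD was read at 570 nm and IC50 obtained by curve fitting.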

Series [4] has as its system Bel7402/5-FU. Description: Antiproliferative activity against human Bel7402/5-FU incubated for 72 hrs by MTT assay. The class given is functional, cell-based. In outline:
as §1

Series [5] has as its system Bel7402/5-FU. Put plainly: Induction of apoptosis in human Bel7402/5-FU assessed as necrotic cells at 5 uM incubated for 48 hrs by annexinV-FITC/propidium iodide staining based flow cytometry (reference value: 0.157 %).
The test system of series [6] is Bel7402/5-FU. Description: Induction of apoptosis in human Bel7402/5-FU assessed as viable cells at 5 uM incubated for 48 hrs by annexinV-FITC/propidium iodide staining based flow cytometry (reference value: 96.9 %).
For series [7], the system named is Bel7402/5-FU. Put plainly: Induction of apoptosis in human Bel7402/5-FU assessed as early apoptotic cells at 5 uM incubated for 48 hrs by annexinV-FITC/propidium iodide staining based flow cytometry (reference value: 20.1 %).
Series [8] has as its system Bel7402/5-FU. Put plainly: Induction of apoptosis in human Bel7402/5-FU assessed as late apoptotic cells at 5 uM incubated for 48 hrs by annexinV-FITC/propidium iodide staining based flow cytometry (reference value: 0.945 %).

Counter-ions that a name gives are not always drawn.

Regarding `C/C1=C\CC[C@@]2(C)O[C@H]2[C@H]2OC(=O)[C@@H](CN(C)C)[C@@H]2CC1`, the bioavailability in series [1] and in series [2] was 70% in each case.

For `C=C1C(=O)O[C@H]2[C@H]1CC/C(COC(=O)Cn1cc(F)c(=O)n(Cc3ccc(F)cc3)c1=O)=C\CC[C@@]1(C)O[C@@H]21`, the IC50 in series [3] stood at 2.73 µM.

Regarding `C=C1C(=O)O[C@H]2[C@H]1CC/C(COC(=O)CCC(=O)N1CCN(C(=O)Cn3cc(F)c(=O)[nH]c3=O)CC1)=C\CC[C@@]1(C)O[C@@H]21`, the IC50 in series [4] and in series [3] was over 20 µM throughout.

Take `C=C1C(=O)O[C@H]2[C@H]1CC/C(COC(=O)CCC(=O)OCn1cc(F)c(=O)[nH]c1=O)=C\CC[C@@]1(C)O[C@@H]21`: the IC50 in series [4] and in series [3] was over 20 µM in each case.

With `C=C1C(=O)O[C@H]2[C@H]1CC/C(COC(=O)CCC(=O)N1CCN(C(=O)Cn3cc(F)c(=O)n(Cc4ccccc4)c3=O)CC1)=C\CC[C@@]1(C)O[C@@H]21`, the half-inhibitory concentration (IC50) in series [4] and in series [3] was over 20 µM in each case.

Consider `C=C1C(=O)O[C@H]2[C@H]1CC/C(COC(=O)Cn1cc(F)c(=O)n(CCC)c1=O)=C\CC[C@@]1(C)O[C@@H]21`, for which the IC50 was determined as 9.11 µM in series [4] and 8.58 µM in series [3].

For `C=C1C(=O)O[C@H]2[C@H]1CC/C(COC(=O)Cn1cc(F)c(=O)n(Cc3cccc(F)c3)c1=O)=C\CC[C@@]1(C)O[C@@H]21`, the IC50 in series [4] worked out at 3.7 µM; in series [3], 2.53 µM.

Molecule `COc1cccc2c1C(=O)c1c(O)c3c(c(O)c1C2=O)C[C@@](O)(C(=O)CO)C[C@@H]3O[C@H]1C[C@H](N)[C@H](O)[C@H](C)O1` [DOXORUBICIN HYDROCHLORIDE] registered an IC50 in series [4] of 8.36 µM.

Take `C=C1C(=O)O[C@H]2[C@H]1CC/C(COC(=O)Cn1cc(F)c(=O)n(Cc3ccc([N+](=O)[O-])cc3)c1=O)=C\CC[C@@]1(C)O[C@@H]21`: the IC50 is 4.34 µM in series [4] and 4.07 µM in series [3].

As for `C=C1C(=O)O[C@H]2[C@H]1CC/C(COC(=O)Cn1cc(F)c(=O)n(Cc3ccc(F)c(F)c3)c1=O)=C\CC[C@@]1(C)O[C@@H]21`, the results for the IC50 in series [4] and in series [3] were 4.48 µM and 2.7 µM, respectively.

As for `C=C1C(=O)O[C@H]2[C@H]1CC/C(COC(=O)Cn1cc(F)c(=O)n(Cc3ccccc3F)c1=O)=C\CC[C@@]1(C)O[C@@H]21`, the values for the IC50 in series [4] and in series [3] were 3.83 µM and 3.77 µM, respectively.

Turning to `C=C1C(=O)O[C@H]2[C@H]1CC/C(COC(=O)Cn1cc(F)c(=O)n(C)c1=O)=C\CC[C@@]1(C)O[C@@H]21`, the half-maximal inhibitory concentration (IC50) was 11.7 µM in series [4] and 9.4 µM in series [3].

For the molecule `C=C1C(=O)O[C@H]2[C@H]1CC/C(COC(=O)Cn1cc(F)c(=O)[nH]c1=O)=C\CC[C@@]1(C)O[C@@H]21`, the concentration for half-maximal inhibition (IC50) in series [4] and in series [3] was over 20 µM throughout.

On to `C=C1C(=O)O[C@H]2[C@H]1CC/C(COC(=O)Cn1cc(F)c(=O)n(Cc3ccccc3)c1=O)=C\CC[C@@]1(C)O[C@@H]21`, for which the IC50 in series [4] was 4.27 µM; in series [3], 3.98 µM.

As for `C=C1C(=O)O[C@H]2[C@H]1CC/C(Cn1cc(Cn3cc(F)c(=O)n(Cc4ccccc4)c3=O)nn1)=C\CC[C@@]1(C)O[C@@H]21`, the IC50 in series [4] turned out to be 8.84 µM; in series [3], 9.16 µM.

Regarding `C=C1C(=O)O[C@H]2[C@H]1CC/C(COC(=O)Cn1cc(F)c(=O)n(Cc3ccc(F)cc3F)c1=O)=C\CC[C@@]1(C)O[C@@H]21`, the IC50 was 5.01 µM in series [4] and 3.67 µM in series [3].

With `C=C1C(=O)O[C@H]2[C@H]1CC/C(COC(=O)Cn1cc(F)c(=O)n(Cc3c(F)cccc3F)c1=O)=C\CC[C@@]1(C)O[C@@H]21`, the IC50 in series [4] turned out to be 4.98 µM; in series [3], 4.5 µM.

As to `C=C1C(=O)O[C@H]2[C@H]1CC/C(COC(=O)Cn1cc(F)c(=O)n(Cc3ccc(Br)cc3)c1=O)=C\CC[C@@]1(C)O[C@@H]21`, the figures for the IC50 in series [4] and in series [3] were 3.24 µM and 2.67 µM, respectively.

Take `C=C1C(=O)O[C@@H]2C3O[C@]3(C)CC/C=C(\C)CC[C@@H]12` (stereo partly drawn): the Activity is 1.29% in series [5], 1.75% in series [7] and 2.52% in series [8]. In addition, the values for the IC50 in series [4] and in series [3] were 13 µM and 8.62 µM, respectively. For the same molecule, in series [6], the viability at 5 µM was 94.3%.

As to `C=C1C(=O)O[C@H]2[C@H]1CC/C(Cn1cc(Cn3cc(F)c(=O)n(Cc4ccc(F)cc4)c3=O)nn1)=C\CC[C@@]1(C)O[C@@H]21`, the results for the IC50 in series [4] and in series [3] were 4.86 µM and 4.91 µM, respectively.

Consider `C=C1C(=O)O[C@H]2[C@H]1CC/C(COC(=O)Cn1cc(F)c(=O)n(Cc3cc(F)ccc3F)c1=O)=C\CC[C@@]1(C)O[C@@H]21`, for which the IC50 in series [4] came to 4.61 µM; in series [3], 3.06 µM.

Take `C=C1C(=O)O[C@H]2[C@H]1CC/C(COC(=O)CCC(=O)NCCCCCCNC(=O)Cn1cc(F)c(=O)n(Cc3ccccc3)c1=O)=C\CC[C@@]1(C)O[C@@H]21`: the IC50 in series [4] was 16.2 µM; in series [3] it was 18.3 µM.

For `C=C1C(=O)O[C@H]2[C@H]1CC/C(COC(=O)CCC(=O)NCCCCCCNC(=O)Cn1cc(F)c(=O)[nH]c1=O)=C\CC[C@@]1(C)O[C@@H]21`, the IC50 in series [4] and in series [3] was over 20 µM each time.

For the molecule `C=C1C(=O)O[C@H]2[C@H]1CC/C(Cn1cc(Cn3cc(F)c(=O)[nH]c3=O)nn1)=C\CC[C@@]1(C)O[C@@H]21`, the IC50 in series [4] and in series [3] was over 20 µM each time.

`C=C1C(=O)O[C@H]2[C@H]1CC/C(COC(=O)Cn1cc(F)c(=O)n(Cc3ccc(Cl)cc3)c1=O)=C\CC[C@@]1(C)O[C@@H]21`: the IC50 in series [4] was 2.42 µM; in series [3] it was 2.56 µM.

With `O=c1[nH]cc(F)c(=O)[nH]1` [FLUOROURACIL], the Activity in series [5] came out at 2.164%; in series [7] it was 1.85%; in series [8], 0.073%. Moreover, the values for the IC50 in series [4] and in series [3] were over 400 µM and 7.36 µM, respectively. In addition, the viability at 5 µM in series [6] amounted to 27.4%.
